# Active and inactive are the calls of the source. The calls are words filed in the database; no cut-off is given here.
# Key:
# T47D [1] = assay: Induction of apoptosis in human T47D cells assessed as late apoptotic cells after 24 hrs by Annexin V-FITC/propidium iodide staining based flow cytometric analysis (reference value: 0.21 %); assay type: functional
# T47D [2] = assay: Cytotoxicity against human T47D cells assessed as reduction in cell viability after 3 hrs by MTT assay
# T47D [3] = assay: Induction of apoptosis in human T47D cells assessed as early apoptotic cells after 24 hrs by Annexin V-FITC/propidium iodide staining based flow cytometric analysis (reference value: 0.66 %); assay type: functional
# MCF10 = assay: Cytotoxicity against human MCF10 cells assessed as reduction in cell viability after 3 hrs by MTT assay; conditions: MCF10, 3 h
# UO-31 = assay: Cytotoxicity against human UO31 assessed as growth inhibition at 10 uM by NCI protocol relative to control; assay type: functional; conditions: read-out: GI
# Method in brief: (§1)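 Run by the NCI under its standard protocol: one dose of 10 μM against a sixty-line panel from nine human tumour tissues. Result given as percent growth inhibition of treated cells relative to untreated cells.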
# T47D [4] = assay: Induction of cell cycle arrest in human T47D cells assessed as increase in accumulation at S phase after 24 hrs by propidium iodide/Annexin V staining based FACScan flow cytometry(reference value: 34.62%); assay type: functional
# 786-0 = assay: Cytotoxicity against human 786-0 assessed as growth inhibition at 10 uM by NCI protocol relative to control; assay type: functional; conditions: read-out: GI
# Method in brief: (§2)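 Run by NCI as a single-dose screen at 10 μM across the sixty-cell-line panel, which covers nine human tumour tissue types. The read-out is percent growth inhibition of treated cells relative to untreated cells.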
# HOP-92 = assay: Cytotoxicity against human HOP-92 assessed as growth inhibition at 10 uM by NCI protocol relative to control; assay type: functional; conditions: read-out: GI; method in brief: as §2
# CAKI-1 = assay: Cytotoxicity against human Caki1 assessed as growth inhibition at 10 uM by NCI protocol relative to control; assay type: functional; conditions: read-out: GI; method in brief: as §2
# MDA-MB-468 = assay: Cytotoxicity against human MDA-MB-468 assessed as growth inhibition at 10 uM by NCI protocol relative to control; assay type: functional; conditions: read-out: GI; method in brief: as §2
# MDA-MB-435 = assay: Cytotoxicity against human MDA-MB-435 assessed as growth inhibition at 10 uM by NCI protocol relative to control; assay type: functional, cell-based; method in brief: as §2
# IGROV-1 = assay: Cytotoxicity against human IGROVI assessed as growth inhibition at 10 uM by NCI protocol relative to control; assay type: functional; conditions: read-out: GI; method in brief: as §2
# UACC-62 = assay: Cytotoxicity against human UACC-62 assessed as growth inhibition at 10 uM by NCI protocol relative to control; assay type: functional; conditions: read-out: GI; method in brief: as §1
# SR = assay: Cytotoxicity against human SR assessed as growth inhibition at 10 uM by NCI protocol relative to control; assay type: functional; conditions: read-out: GI; method in brief: as §1
# T47D [5] = assay: Cytotoxicity against human T-47D assessed as growth inhibition at 10 uM by NCI protocol relative to control; assay type: functional; conditions: read-out: GI; method in brief: as §1
# T47D [6] = assay: Induction of cell cycle arrest in human T47D cells assessed as increase in accumulation at pre G1 phase after 24 hrs by propidium iodide/Annexin V staining based FACScan flow cytometry(reference value: 2.61%); assay type: functional
# SF-539 = assay: Cytotoxicity against human […] assessed as growth inhibition at 10 uM by NCI protocol relative to control; assay type: functional; conditions: read-out: GI; method in brief: as §2
# HCT-116 = assay: Cytotoxicity against human HCT-116 assessed as growth inhibition at 10 uM by NCI protocol relative to control; assay type: functional; conditions: read-out: GI; method in brief: as §2
# A498 = assay: Cytotoxicity against human A498 assessed as growth inhibition at 10 uM by NCI protocol relative to control; assay type: functional; conditions: read-out: GI; method in brief: as §2
# T47D [7] = assay: Induction of cell cycle arrest in human T47D cells assessed as increase in accumulation at G0/G1 phase after 24 hrs by propidium iodide/Annexin V staining based FACScan flow cytometry(reference value: 52.59%); assay type: functional
# EKVX = assay: Cytotoxicity against human EKVX assessed as growth inhibition at 10 uM by NCI protocol relative to control; assay type: functional; conditions: read-out: GI; method in brief: as §2
# T47D [8] = assay: Induction of apoptosis in human T47D cells assessed as necrotic cells after 24 hrs by Annexin V-FITC/propidium iodide staining based flow cytometric analysis (reference value: 1.74%); assay type: functional
# MOLT-4 = assay: Cytotoxicity against human MOLT-4 assessed as growth inhibition at 10 uM by NCI protocol relative to control; assay type: functional; conditions: read-out: GI; method in brief: as §2
# T47D [9] = assay: Induction of apoptosis in human T47D cells assessed as total apoptotic cells after 24 hrs by Annexin V-FITC/propidium iodide staining based flow cytometric analysis (reference value: 2.61 %); assay type: functional
# T47D [10] = assay: Induction of cell cycle arrest in human T47D cells assessed as increase in accumulation at G2/M phase after 24 hrs by propidium iodide/Annexin V staining based FACScan flow cytometry(reference value: 12.79%); assay type: functional
smiles,measurement,setting,value
O=C(CN1CCN(c2cc(=O)[nH]c3ccc(F)cc23)CC1)Nc1nc(-c2ccccc2)cs1,Activity,T47D [1],27.88%
same,IC50,T47D [2],7.2 µM
same,Activity,T47D [3],2.31%
same,IC50,MCF10,39.4 µM
same,inhibition of growth at 10 µM,UO-31,24.2%
same,Activity,T47D [4],52.39%
same,inhibition of growth at 10 µM,786-0,10.3%
same,inhibition of growth at 10 µM,HOP-92,10.9%
same,inhibition of growth at 10 µM,CAKI-1,17.4%
same,inhibition of growth at 10 µM,MDA-MB-468,12.5%
same,growth inhibition (GI),MDA-MB-435,inactive
same,inhibition of growth at 10 µM,IGROV-1,16.1%
same,inhibition of growth at 10 µM,UACC-62,14.4%
same,inhibition of growth at 10 µM,SR,21.2%
same,inhibition of growth at 10 µM,T47D [5],29.6%
same,Activity,T47D [6],43.05%
same,inhibition of growth at 10 µM,SF-539,13.3%
same,inhibition of growth at 10 µM,HCT-116,16%
same,inhibition of growth at 10 µM,A498,27.9%
same,Activity,T47D [7],41.31%
same,inhibition of growth at 10 µM,EKVX,14.6%
same,Activity,T47D [8],12.86%
same,inhibition of growth at 10 µM,MOLT-4,13.3%
same,Activity,T47D [9],43.05%
same,Activity,T47D [10],6.3%

# Reference: ChEMBL document CHEMBL4819122, “Novel 4-(piperazin-1-yl)quinolin-2(1H)-one bearing thiazoles with antiproliferative activity through VEGFR-2-TK inhibition” (Bioorg Med Chem, 2021)
